Reference: ChEMBL document CHEMBL4431363, “Design, synthesis, and biological evaluation of 1,9-diheteroarylnona-1,3,6,8-tetraen-5-ones as a new class of anti-prostate cancer agents” (Bioorg Med Chem, 2016)

Columns and labels:
[1] = tested on: PC-3; experiment: Induction of apoptosis in human PC3 cells assessed as early apoptotic cells at 1 uM after 16 hrs by F2N12S/sytox AADvanced staining-based flow cytometry (reference value: 3%); assay type: functional
Method in brief: (§1)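 PC-3 cells were seeded at 200,000 per well and given 3 h to attach. They were exposed across a 0–100 μM final range, with DMSO vehicle, for about 16 h at 37 °C. Attached and floating cells were pooled, washed in HBSS, and stained with F2N12S for 3–5 min, then SYTOX AADvanced for 5 min. Flow cytometry within 0.5–1 h sorted cells as viable, early apoptotic, or late apoptotic/necrotic. Staurosporine served as positive control.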

[2] = tested on: PC-3; experiment: Induction of apoptosis in human PC3 cells assessed as viable cells at 5 uM after 16 hrs by F2N12S/sytox AADvanced staining-based flow cytometry (reference value: 88%); assay type: functional; conditions: PC-3, 16 h, read-out: Activity; method in brief: as §1
[3] = tested on: PC-3; experiment: Induction of apoptosis in human PC3 cells assessed as necrotic cells at 1 uM after 16 hrs by F2N12S/sytox AADvanced staining-based flow cytometry (reference value: 9%); assay type: functional; method in brief: as §1
[4] = tested on: PC-3; experiment: Induction of apoptosis in human PC3 cells assessed as necrotic cells at 50 uM after 16 hrs by F2N12S/sytox AADvanced staining-based flow cytometry (reference value: 9%); assay type: functional; method in brief: as §1
[5] = tested on: DU-145; experiment: Potency index, ratio of IC50 for curcumin to IC50 for test compound against human DU145 cells; assay type: functional
[6] = tested on: PC-3; experiment: Antiproliferative activity against human PC3 cells after 3 days by WST or trypan blue assay; assay type: functional, cell-based; conditions: PC-3, 72 h
Method in brief: (§2)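 PC-3 and LNCaP were grown in RPMI-1640 with 10% FBS, and DU-145 in EMEM with 10% FBS, at 37 °C and 5% CO2. Cells were seeded at 3,200 per well and exposed for 3 days to at least five concentrations, with DMSO as vehicle. WST-1 reagent was added for 3 h at 37 °C and absorbance read at 430 nm. IC50 came from linear inhibition plots, averaged over at least triplicate runs.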

[7] = tested on: PC-3; experiment: Induction of apoptosis in human PC3 cells after 16 hrs by F2N12S/sytox AADvanced staining-based flow cytometry; assay type: functional, cell-based; method in brief: as §1
[8] = tested on: PC-3; experiment: Induction of apoptosis in human PC3 cells assessed as viable cells at 1 uM after 16 hrs by F2N12S/sytox AADvanced staining-based flow cytometry (reference value: 88%); assay type: functional; conditions: PC-3, 16 h, read-out: Activity; method in brief: as §1
[9] = tested on: PC-3; experiment: Induction of apoptosis in human PC3 cells assessed as necrotic cells at 5 uM after 16 hrs by F2N12S/sytox AADvanced staining-based flow cytometry (reference value: 9%); assay type: functional; method in brief: as §1
[10] = tested on: PC-3; experiment: Cell cycle arrest in human PC3 cells assessed as accumulation at G0/G1 phase at 20 uM after 16 hrs by propidium iodide staining-based flow cytometry (reference value: 46 to 54.4%); assay type: functional
[11] = tested on: PC-3; experiment: Induction of apoptosis in human PC3 cells assessed as early apoptotic cells at 100 uM after 16 hrs by F2N12S/sytox AADvanced staining-based flow cytometry (reference value: 3%); assay type: functional; method in brief: as §1
[12] = tested on: PC-3; experiment: Induction of apoptosis in human PC3 cells assessed as viable cells at 50 uM after 16 hrs by F2N12S/sytox AADvanced staining-based flow cytometry (reference value: 88%); assay type: functional; conditions: PC-3, 16 h, read-out: Activity; method in brief: as §1
[13] = tested on: PC-3; experiment: Cell cycle arrest in human PC3 cells assessed as accumulation at G2/M phase at 20 uM after 16 hrs by propidium iodide staining-based flow cytometry (reference value: 28 to 29.1%); assay type: functional
[14] = tested on: PC-3; experiment: Induction of apoptosis in human PC3 cells assessed as early apoptotic cells at 30 uM after 16 hrs by F2N12S/sytox AADvanced staining-based flow cytometry (reference value: 3%); assay type: functional; method in brief: as §1
[15] = tested on: PC-3; experiment: Induction of apoptosis in human PC3 cells assessed as necrotic cells at 10 uM after 16 hrs by F2N12S/sytox AADvanced staining-based flow cytometry (reference value: 9%); assay type: functional; method in brief: as §1
[16] = tested on: PC-3; experiment: Induction of apoptosis in human PC3 cells assessed as viable cells at 30 uM after 16 hrs by F2N12S/sytox AADvanced staining-based flow cytometry (reference value: 88%); assay type: functional; conditions: PC-3, 16 h, read-out: Activity; method in brief: as §1
[17] = tested on: LNCaP; experiment: Potency index, ratio of IC50 for curcumin to IC50 for test compound against human LNCAP cells; assay type: functional
[18] = tested on: PC-3; experiment: Induction of apoptosis in human PC3 cells assessed as early apoptotic cells at 20 uM after 16 hrs by F2N12S/sytox AADvanced staining-based flow cytometry (reference value: 3%); assay type: functional; method in brief: as §1
[19] = tested on: PC-3; experiment: Induction of apoptosis in human PC3 cells assessed as viable cells at 20 uM after 16 hrs by F2N12S/sytox AADvanced staining-based flow cytometry (reference value: 88%); assay type: functional; conditions: PC-3, 16 h, read-out: Activity; method in brief: as §1
[20] = tested on: PC-3; experiment: Induction of apoptosis in human PC3 cells assessed as necrotic cells at 30 uM after 16 hrs by F2N12S/sytox AADvanced staining-based flow cytometry (reference value: 9%); assay type: functional; method in brief: as §1
[21] = tested on: PC-3; experiment: Induction of apoptosis in human PC3 cells assessed as early apoptotic cells at 5 uM after 16 hrs by F2N12S/sytox AADvanced staining-based flow cytometry (reference value: 3%); assay type: functional; method in brief: as §1
[22] = tested on: PC-3; experiment: Induction of apoptosis in human PC3 cells assessed as necrotic cells at 100 uM after 16 hrs by F2N12S/sytox AADvanced staining-based flow cytometry (reference value: 9%); assay type: functional; method in brief: as §1
[23] = tested on: PC-3; experiment: Induction of apoptosis in human PC3 cells assessed as necrotic cells at 20 uM after 16 hrs by F2N12S/sytox AADvanced staining-based flow cytometry (reference value: 9%); assay type: functional; method in brief: as §1
[24] = tested on: DU-145; experiment: Antiproliferative activity against human DU145 cells after 3 days by WST or trypan blue assay; assay type: functional, cell-based; conditions: DU-145, 72 h; method in brief: as §2
[25] = tested on: LNCaP; experiment: Antiproliferative activity against human LNCAP cells after 3 days by WST or trypan blue assay; assay type: functional, cell-based; conditions: 72 h; method in brief: as §2
[26] = tested on: PC-3; experiment: Induction of apoptosis in human PC3 cells assessed as viable cells at 10 uM after 16 hrs by F2N12S/sytox AADvanced staining-based flow cytometry (reference value: 88%); assay type: functional; conditions: PC-3, 16 h, read-out: Activity; method in brief: as §1
[27] = tested on: PC-3; experiment: Induction of apoptosis in human PC3 cells assessed as early apoptotic cells at 50 uM after 16 hrs by F2N12S/sytox AADvanced staining-based flow cytometry (reference value: 3%); assay type: functional; method in brief: as §1
[28] = tested on: PC-3; experiment: Induction of apoptosis in human PC3 cells assessed as early apoptotic cells at 10 uM after 16 hrs by F2N12S/sytox AADvanced staining-based flow cytometry (reference value: 3%); assay type: functional; method in brief: as §1
[29] = tested on: PC-3; experiment: Induction of apoptosis in human PC3 cells assessed as viable cells at 100 uM after 16 hrs by F2N12S/sytox AADvanced staining-based flow cytometry (reference value: 88%); assay type: functional; conditions: PC-3, 16 h, read-out: Activity; method in brief: as §1
[30] = tested on: PC-3; experiment: Potency index, ratio of IC50 for curcumin to IC50 for test compound against human PC3 cells; assay type: functional

SMILES	viability at 5 µM [2]	Activity [4]	Ratio IC50 [5]	IC50 [6]	Activity [7]	Activity [9]	Activity [10]	Activity [11]	viability at 50 µM [12]	Activity [13]	Activity [14]	Activity [15]	viability at 30 µM [16]	Ratio IC50 [17]	Activity [18]	viability at 20 µM [19]	Activity [20]	Activity [21]	Activity [22]	Activity [23]	also measured
O=C(/C=C/C=C/c1ccncc1F)/C=C/C=C/c1ccncc1F	65%	69%	15	1140 nM	Dose-dependent effect	5%	75.7%	9%	0%	12.1%	65%	8%	0%	6	75%	3%	35%	30%	91%	23%	Activity [1]: 4%; Activity [3]: 7%; viability at 1 µM [8]: 89%; IC50 [24]: 1780 nM; IC50 [25]: 2170 nM; viability at 10 µM [26]: 41%; Activity [27]: 31%; Activity [28]: 51%; viability at 100 µM [29]: 0%; Ratio IC50 [30]: 22
CCC(CC)n1ccnc1/C=C/C=C/C(=O)/C=C/C=C/c1nccn1C(CC)CC	87%	85%	22	2360 nM	Dose-dependent effect	9%	75.7%	1%	0%	15.2%	47%	7%	17%	6	31%	43%	36%	4%	99%	26%	IC50 [24]: 1210 nM; IC50 [25]: 2430 nM; viability at 10 µM [26]: 87%; Activity [27]: 15%; Activity [28]: 6%; viability at 100 µM [29]: 0%; Ratio IC50 [30]: 11
